From ChEMBL document CHEMBL1158902, “Polyprenylated benzophenones from Garcinia assigu and their potential cancer chemopreventive activities” (J Nat Prod, 2003)

Columns and labels:
Raji [1] = test: Inhibition of TPA-induced EBV-early antigen activation in human Raji cells at 3.2 nmol after 48 hrs relative to TPA; format: cell-based; set-up: scale not given: the % may be the effect or the level left; conditions: human gammaherpesvirus 4
How it was run: (§1)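 Raji cells at 10^6 cells/mL were resuspended in RPMI 1640 with 10% FCS. Induction used 4 mM n-butyric acid plus 32 pmol TPA (20 ng/mL), with test compound added in DMSO. After 48 h at 37 °C, EA-positive cells were scored blind, at least 500 cells per assay. Activation is expressed as % of TPA-only control (100%) ± SD.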

[2] = Cytotoxicity against human Raji cells assessed as cell viability at 32 nmol after 48 hrs by trypan blue assay; format: cell-based; conditions: read-out: Activity
How it was run: (§2)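 Raji cells grown to 10^6 cells/mL, pelleted, and resuspended in RPMI 1640 with 10% FCS. Medium held 4 mM n-butyric acid, 32 pmol TPA (20 ng/mL, in DMSO) and test compound in DMSO. Incubated 48 h at 37 °C. Cell number and viability counted by hemocytometer with Trypan Blue; at least 60% survival required for a valid result.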

[3] = Cytotoxicity against human Raji cells assessed as cell viability at 16 nmol after 48 hrs by trypan blue assay; format: cell-based; conditions: read-out: Activity; how it was run: as §2
Raji [4] = test: Inhibition of TPA-induced EBV-early antigen activation in human Raji cells at 0.32 nmol after 48 hrs relative to TPA; format: cell-based; set-up: scale not given: the % may be the effect or the level left; conditions: human gammaherpesvirus 4; how it was run: as §1
[5] = Cytotoxicity against human Raji cells assessed as cell viability at 0.32 nmol after 48 hrs by trypan blue assay; format: cell-based; conditions: read-out: Activity; how it was run: as §2
Raji [6] = test: Inhibition of TPA-induced EBV-early antigen activation in human Raji cells at 32 nmol after 48 hrs relative to TPA; format: cell-based; set-up: scale not given: the % may be the effect or the level left; conditions: human gammaherpesvirus 4; how it was run: as §1
[7] = Cytotoxicity against human Raji cells assessed as cell viability at 3.2 nmol after 48 hrs by trypan blue assay; format: cell-based; conditions: read-out: Activity; how it was run: as §2
[8] = test system: Radical scavenging activity; test: Antioxidant activity assessed as DPPH radical scavenging activity; format: functional
How it was run: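 Test compound in ethanol mixed with 2 mL of 0.1 mM DPPH solution; held 30 min at room temperature, then absorbance at 520 nm read. EC50 estimated by probit transformation; IC50 as mean ± SD of five replicates.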

Raji [9] = test: Inhibition of TPA-induced EBV-early antigen activation in human Raji cells at 16 nmol after 48 hrs relative to TPA; format: cell-based; set-up: scale not given: the % may be the effect or the level left; conditions: human gammaherpesvirus 4; how it was run: as §1

Molecule | Activity (Raji [1]) | viability at 48 h, 32 nmol [2] | viability at 48 h, 16 nmol [3] | Activity (Raji [4]) | viability at 48 h, 0.32 nmol [5] | Activity (Raji [6]) | viability at 48 h, 3.2 nmol [7] | IC50 [8] | Activity (Raji [9])
COc1cc(C(=O)C2=C3OC(C)(C)[C@@H](CC=C(C)C)C[C@@]34C[C@@H](CC=C(C)C)C(C)(C)[C@@](CC=C(C)C)(C2=O)C4=O)ccc1O | 89% | 60% | > 80% | 100% | > 80% | 18.5% | > 80% | > 100 µM | 60.1%
C=C(C)[C@@H](CC=C(C)C)C[C@@]12C[C@@H](CC=C(C)C)C(C)(C)[C@@](CC=C(C)C)(C(=O)C(C(=O)c3ccc(O)c(OC)c3)=C1O)C2=O | 88.1% | 60% | > 80% | 100% | > 80% | 19.7% | > 80% | > 100 µM | 54.9%
CC(C)=CC[C@H]1C[C@@]23C[C@@H](CC=C(C)C)C(C)(C)[C@@](CC=C(C)C)(C(=O)C(C(=O)c4ccc(O)c(O)c4)=C2OC1(C)C)C3=O [CAMBOGIN] | 87.1% | 60% | > 80% | 100% | > 80% | 17.7% | > 80% | 13.3 µM | 56%
CC(C)=CC[C@@H]1C[C@@]2(CC=C(C)C)C(=O)[C@](CC=C(C)C)(C(=O)C(C(=O)c3ccccc3)=C2O)C1(C)C [CLUSIANONE] | 87.7% | 60% | > 80% | 100% | > 80% | 17.4% | > 80% | > 100 µM | 53.7%
CC1(C)[C@@H](O)CC[C@]2(C)[C@H]3C(=O)C=C4[C@@H]5C[C@@](C)(C(=O)O)CC[C@]5(C)CC[C@@]4(C)[C@]3(C)CC[C@@H]12 [ENOXOLONE] | 100% | > 80% | > 80% | 100% |  | 15.6% | > 80% |  | 54.3%
C=C(C)[C@@H](CC=C(C)C)C[C@@]12C[C@@H](CC=C(C)C)C(C)(C)[C@@](CC=C(C)C)(C(=O)C(C(=O)c3ccc(O)c(O)c3)=C1O)C2=O [GARCINOL] | 84.9% | 60% | > 80% | 100% | > 80% | 14.4% | > 80% | 10.2 µM | 47%
O=C(c1ccc(O)c(O)c1)c1c(O)cc(O)cc1O [MACLURIN] | 80.2% | 70% | > 80% | 94.3% | > 80% | 0% | > 80% |  | 52.7%
VITAMIN E |  |  |  |  |  |  |  | 22.8 µM | 
